The test system of assay [1] is Human immunodeficiency virus 1. Briefly: Inhibitory concentration required to inhibit HIV-induced cytopathicity in CEM-4 cells by 50% based in the MTT assay. The class given is functional, organism-based. Particulars: Human immunodeficiency virus 1, CEM-4; call rule not given here.
The subject of assay [2] is CEM-4. The assay is described as follows: Cytotoxic concentration required to reduce the viability of uninfected cells by 50% after 5 days of incubation in the presence on CEM-4 cells. Type of assay: functional. As to conditions: Homo sapiens, CEM-4, 120 h. A digest of the protocol:
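Uninfected CEM-4 cells were incubated with compound for 5 days. CC50 is the concentration that reduced viability by 50%. Values average at least two separate experiments.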

Assay [3] concerns Human immunodeficiency virus 1. The assay is described as follows: Inhibitory concentration required to inhibit HIV-induced cytopathicity in CEM-4 cells by 50% based in the MTT assay; Not active. The class given is functional, organism-based. (Damage to the host cells serves as the signal in cytopathic effect assays.)
For assay [4], the system named is Poliovirus 1. The assay is described as follows: Concentration required to inhibit Polio-1 induced cytopathicity in HeLa cells by 50%. Type of assay: functional, organism-based. Particulars: Enterovirus C.
In assay [5] the test system is Semliki Forest virus. The assay is described as follows: Concentration required to inhibit forest induced cytopathicity in Vero cells by 50%. The class given is functional, organism-based. The procedure, abridged: (§1)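 Virus was added to the cell monolayers in the presence of compound. Incubation continued until the viral cytopathic effect was scored. IC50 is the concentration that reduced virus-induced cytopathicity by 50%.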

In assay [6] the test system is Coxsackievirus. Briefly: Concentration required to inhibit Coxsackie induced cytopathicity in HeLa cells by 50%. Type of assay: functional, organism-based. The procedure, abridged: as §1
The test system of assay [7] is Vesicular stomatitis virus. The assay is described as follows: Concentration required to inhibit vesicular stomatitis induced cytopathicity in E6SM cells by 50%. Type of assay: functional, organism-based.
The subject of assay [8] is Human immunodeficiency virus 2. Briefly: Concentration required to inhibit by 50% syncytium formation between MOLT-4 cells and HIV-2 (ROD) infected HUT-78 cells. Particulars: Human immunodeficiency virus 2, MOLT-4. Type of assay: functional, organism-based. A digest of the protocol:
(§2)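 Uninfected MOLT-4 cells were co-cultured with HUT-78 cells chronically infected with HIV-1 (IIIB) or HIV-2 (ROD), in the presence of compound. The end point was syncytium formation, and IC50 is the concentration giving 50% inhibition. Values are means of two separate experiments.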

The test system of assay [9] is Human betaherpesvirus 5. The assay is described as follows: Concentration required to inhibit HCMV(Davis) induced cytopathicity in HEL cells by 50%. Type of assay: functional, organism-based. As to conditions: Human betaherpesvirus 5, HEL. The procedure, abridged:
as §1

Assay [10] relates to Human alphaherpesvirus 2. The assay is described as follows: Concentration required to inhibit HSV-2(G) induced cytopathicity in E6SM cells by 50%. Particulars: Human alphaherpesvirus 2, E6SM.
Assay [11] relates to Sindbis virus. The assay is described as follows: Concentration required to inhibit Sindbis induced cytopathicity in Vero cells by 50%. The class given is functional, organism-based. A digest of the protocol: as §1
For assay [12], the system named is MT4. Briefly: Concentration required to reduce the viability of mock-infected MT-4 cells by 50%. Type of assay: functional. Particulars: Homo sapiens. A digest of the protocol: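 Mock-infected MT-4 cells were exposed to compound. CC50 is the concentration that reduced cell viability by 50%. Values are means of two separate experiments.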
Assay [13] has as its system Tacaribe virus. The assay is described as follows: Concentration required to inhibit Tacaribe induced cytopathicity in Vero cells by 50%. As to conditions: Mammarenavirus tacaribeense. Type of assay: functional, cell-based.
Assay [14] relates to Human betaherpesvirus 5. The assay is described as follows: Concentration required to inhibit HCMV(AD169) induced cytopathicity in HEL cells by 50%. Type of assay: functional, organism-based. As to conditions: Human betaherpesvirus 5, HEL. A digest of the protocol: as §1
Assay [15] concerns HeLa. Briefly: Minimum cytotoxic concentration required to cause a microscopically detectable alteration of normal cell morphology in HeLa cells. Type of assay: functional, Homo sapiens. The procedure, abridged: (§3)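 Uninfected E6SM, HeLa or Vero cells were exposed to compound and examined by microscopy. MCC is the lowest concentration causing a detectable alteration of normal cell morphology.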

Assay [16] relates to Human alphaherpesvirus 1. The assay is described as follows: Concentration required to inhibit HSV-1(KOS) induced cytopathicity in E6SM cells by 50%. As to conditions: Human alphaherpesvirus 1, E6SM.
Assay [17] concerns Vaccinia virus. Briefly: Concentration required to inhibit Vaccinia induced cytopathicity in E6SM cells by 50%. The class given is functional, organism-based. As to conditions: Orthopoxvirus vaccinia.
For assay [18], the system named is Human alphaherpesvirus 1. Briefly: Concentration required to inhibit HSV-1 TK-(B2006) induced cytopathicity in E6SM cells by 50%. Particulars: Human alphaherpesvirus 1, E6SM.
Assay [19] concerns HEL. Briefly: Minimum cytotoxic concentration required to cause a microscopically detectable alteration of normal cell morphology in HEL cells. The class given is functional, Homo sapiens.
The subject of assay [20] is Human respirovirus 3. Briefly: Concentration required to inhibit parainfluenza-3 induced cytopathicity in Vero cells by 50%. The class given is functional, organism-based. As to conditions: Human respirovirus 3, Vero. The procedure, abridged: as §1
Assay [21] concerns Human immunodeficiency virus 1. The assay is described as follows: Concentration required to inhibit by 50% syncytium formation between MOLT-4 cells and HIV-1(IIIB). The class given is functional, organism-based. As to conditions: Human immunodeficiency virus 1, MOLT-4. A digest of the protocol:
as §2

The test system of assay [22] is Human immunodeficiency virus 2. The assay is described as follows: Concentration required to inhibit HIV-2 induced cytopathicity in MT-4 cells by 50%. Type of assay: functional, organism-based. As to conditions: Human immunodeficiency virus 2, MT4. The procedure, abridged:
(§4)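 MT-4 cells were infected with HIV-1 (strain HTLV-IIIB/LAI) or HIV-2 (strain LAV-2 ROD) and exposed to compound. IC50 is the concentration that inhibited HIV-induced cytopathicity by 50%. Values are means of two separate experiments.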

The subject of assay [23] is Human immunodeficiency virus 1. The assay is described as follows: Concentration required to inhibit HIV-1 induced cytopathicity in MT-4 cells by 50%. Particulars: Human immunodeficiency virus 1, MT4. The class given is functional, organism-based. The procedure, abridged:
as §4

For assay [24], the system named is Junin virus. Briefly: Concentration required to inhibit Junin induced cytopathicity in Vero cells by 50%. The class given is functional, organism-based. Particulars: Mammarenavirus juninense.
Assay [25] concerns Vero. The assay is described as follows: Minimum cytotoxic concentration required to cause a microscopically detectable alteration of normal cell morphology in Vero cells. The class given is functional, Chlorocebus sabaeus. The procedure, abridged:
as §3

The subject of assay [26] is Mammalian orthoreovirus 1. The assay is described as follows: Concentration required to inhibit reovirus-1 induced cytopathicity in Vero cells by 50%. The class given is functional, organism-based. As to conditions: Mammalian orthoreovirus 1, Vero. The procedure, abridged: as §1
The test system of assay [27] is E6SM. Briefly: Minimum cytotoxic concentration required to cause a microscopically detectable alteration of normal cell morphology in E6SM cells. Type of assay: functional, Homo sapiens. The procedure, abridged: as §3

Bounds are passed on as bounds.

The term IC50 denotes the concentration that gives 50% inhibition. A high value points to lower potency. As a reminder, the CC50 is the concentration giving 50% cytotoxicity. Read a low CC50 as greater toxicity to the cells. Turning to `CCCCCCCCCCCCSCCCCCCCCCCC(=O)NCCCCCCCCCCC(=O)NC(CCC(=O)[O-])C(=O)O.[Na+]` (configuration not stated), the IC50 in assay [1] was 11 µg/mL. The CC50 in [2] is above 100 µg/mL.

For `CCCCCCCCCCCCSCCCCCCC(=O)NCCCCCCCCCCC(=O)NCC(=O)[O-].[Na+]`, the IC50 entry in assay [3] is “Not Active”. Besides, the CC50 in assay [2] was determined as 118 µg/mL.

Regarding `CCCCCCCCCCCCSCCCCCCCCCCCCCCCCCCCCCCCCCCCCCCC(=O)NCCCCCCCCCCC(=O)NC(CCC(=O)[O-])C(=O)O.[Na+]` (configuration not stated), the midpoint of inhibition in assay [1], the IC50, lay at 15 µg/mL. In [2], this compound returned a CC50 above 100 µg/mL.

In [1], `CCCCCCCCCCCCSCCCCCCCCCCCCCCCCCCCCCCCCCCCCC(=O)NCCCCCCCCCCC(=O)NCC(=O)[O-].[Na+]` returned an IC50 of 194 µg/mL. For the same compound, the CC50 in assay [2] is above 300 µg/mL.

In assay [1], `CCCCCCCCCCCCSCCCCCCC(=O)N(CC)CCCCCCCCCCC(=O)NC(CCC(=O)[O-])C(=O)O.[Na+]` (configuration not stated) came in with an IC50 of 21 µg/mL. Further, the CC50 in assay [2] is above 100 µg/mL.

Turning to `CCCCCCCCCCCCSCCCCCCCCCCCCCCCCCCCCC(=O)N(CC)CCCCCCCCCCC(=O)NC(CCC(=O)[O-])C(=O)O.[Na+]` (configuration not stated), in [1], the IC50 amounted to 46 µg/mL. Besides, in [2], the cytotoxic concentration (CC50) was above 300 µg/mL.

Turning to `CCCCCCCCCCCCSCCCCCCCCCCC(=O)N(CC)CCCCCCCCCCC(=O)NCCC(=O)[O-].[Na+]`, the IC50 in assay [4] was above 200 µg/mL; in assay [5], above 200 µg/mL; in assay [6], above 200 µg/mL; in assay [7], above 200 µg/mL; in [8], 30 µg/mL; in [9], 20 µg/mL. Moreover, the half-maximal inhibitory concentration (IC50) in assay [10] was 20 µg/mL; in assay [11], above 200 µg/mL; in [13], above 50 µg/mL; in assay [3], “Not Active”; in assay [14], 50 µg/mL; in assay [16], 70 µg/mL. The IC50 in assay [17] was above 200 µg/mL; in [18] it was 150 µg/mL; in assay [20] it was above 200 µg/mL; in [21], 30 µg/mL; in assay [22], 30 µg/mL; in assay [23], 13 µg/mL. Further, the figures for the IC50 in assay [24] and in [26] were above 50 µg/mL and above 200 µg/mL, respectively. In addition, the CC50 in assay [12] is above 250 µg/mL; in [2] it was 50 µg/mL. For the same compound, the MMC in [15] is above 200 µg/mL; in assay [19] it was above 50 µg/mL; in [25], above 200 µg/mL.

`CCCCCCCCCCCCSCCCCCCCCCCCCCCCCCCCCCCC(=O)N(CC)CCCCCCCCCCC(=O)[O-].[Na+]` had an IC50 in [1] of 4 µg/mL. It took 50 µg/mL to reach half-maximal cytotoxicity in assay [2] (CC50).

`CCCCCCCCCCCCSCCCCCCCCCCCCCCC(=O)NCCCCCCCCCCC(=O)NC(CCC(=O)[O-])C(=O)O.[Na+]` (configuration not stated): in [1], it took 12 µg/mL to reach half-maximal inhibition (IC50). The same compound gave a CC50 in [2] above 100 µg/mL.

As to `CCCCCCCCCCCCSCCCCCCC(=O)N(CC)CCCCCCCCCCC(=O)NCC(=O)[O-].[Na+]`, the 50% inhibitory concentration (IC50) entry in assay [3] was “Not Active”. Moreover, in assay [2], it took 50 µg/mL to reach half-maximal cytotoxicity (CC50).

`CCCCCCCCCCCCSCCCCCCCCCCCCCCCCC(=O)NCCCCCCCCCCC(=O)NCCC(=O)[O-].[Na+]`: the IC50 result in assay [3] is given as “Not Active”. This compound had a CC50 in assay [2] above 100 µg/mL.

`CCCCCCCCCCCCSCCCCCCCCCCCCCCCCCCCCCCC(=O)NCCCCCCCCCCC(=O)[O-].[Na+]`: the IC50 in [4] is above 200 µg/mL; in assay [5], above 100 µg/mL; in [6], above 200 µg/mL; in assay [7] it was above 100 µg/mL; in assay [8] it was 150 µg/mL; in assay [9], above 50 µg/mL. For the same compound, the IC50 in [10] was above 100 µg/mL; in assay [11], above 100 µg/mL; in assay [13], above 50 µg/mL; in [3], “Not Active”; in [14], above 50 µg/mL; in [16], above 100 µg/mL. Further, the IC50 in assay [17] was above 100 µg/mL; in assay [18], above 100 µg/mL; in assay [20], above 100 µg/mL; in assay [21], 150 µg/mL; in assay [22] it was 69 µg/mL; in assay [23] it was 55 µg/mL. Further, the results for the IC50 in assay [24] and in [26] were above 50 µg/mL and above 100 µg/mL, respectively. Besides, the CC50 in assay [12] was above 250 µg/mL; in assay [2], 99 µg/mL. For the same compound, the MMC in assay [15] is above 200 µg/mL; in [19], above 50 µg/mL; in assay [27] it was above 200 µg/mL.

With `CCCCCCCCCCCCSCCCCCCCCCCC(=O)N(CC)CCCCCCCCCCC(=O)NCC(=O)[O-].[Na+]`, it took 120 µg/mL to reach half-maximal inhibition in assay [1] (IC50). The CC50 in [2] is above 100 µg/mL.

The record behind these values is ChEMBL document CHEMBL1130289, “Polyanion inhibitors of human immunodeficiency virus and other viruses. 5. Telomerized anionic surfactants derived from amino acids” (J Med Chem, 1997).
